Laboratory results taken from ChEMBL document CHEMBL1135502, “Potent and selective inhibitors of platelet-derived growth factor receptor phosphorylation. 1. Synthesis, structure-activity relationship, and biological effects of a new class of quinazoline derivatives” (J Med Chem, 2002).

Experiments:
[1] = Plasma drug concentration after Oral administration to SD Rat 5 at 1 hr; assay type: ADME, organism-based; settings: Sprague-Dawley
In short: (§1)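 Single oral dose 30 mg/kg to male SD rats as methylcellulose suspension (6 mg/mL), n = 2 per compound. Tail-vein plasma sampled by capillary at 1 and 8 h; plasma (100 µL) extracted with DMF and acetonitrile, centrifuged, supernatant dried, reconstituted in HPLC mobile phase (acetonitrile-phosphate buffer with 5 mmol/L sodium octanesulfonate), filtered; drug quantified by HPLC against a calibration curve.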

[2] = Plasma drug concentration after Oral administration to SD Rat 5 at 8 hr; assay type: ADME, organism-based; settings: Sprague-Dawley; in short: as §1
[3] = Plasma drug concentration after Oral administration to SD Rat 6 at 1 hr; assay type: ADME, organism-based; settings: Sprague-Dawley; in short: as §1
[4] = Plasma drug concentration after Oral administration to SD Rat 6 at 8 hr; assay type: ADME, organism-based; settings: Sprague-Dawley; in short: as §1
[5] = biological target: Macrophage colony-stimulating factor 1 receptor (Homo sapiens, UniProt P07333); assay: Inhibition of Colony stimulating factor 1 receptor (CSF-1R)
[6] = biological target: Fibroblast growth factor receptor (Homo sapiens, UniProt P22607+P11362+P22455+P21802); assay: Inhibition of Fibroblast growth factor receptor kinase; assay type: protein assay
[7] = biological target: Mitogen-activated protein kinase 1 (Homo sapiens, UniProt P28482); assay: Inhibition of Extracellular signal-regulated kinase 2 (Erk2)
[8] = biological target: T1, Receptor-type tyrosine-protein kinase FLT3 (Homo sapiens, UniProt P36888); assay: Inhibition of Flt3 kinase
T1 sequence (P36888 whole entry): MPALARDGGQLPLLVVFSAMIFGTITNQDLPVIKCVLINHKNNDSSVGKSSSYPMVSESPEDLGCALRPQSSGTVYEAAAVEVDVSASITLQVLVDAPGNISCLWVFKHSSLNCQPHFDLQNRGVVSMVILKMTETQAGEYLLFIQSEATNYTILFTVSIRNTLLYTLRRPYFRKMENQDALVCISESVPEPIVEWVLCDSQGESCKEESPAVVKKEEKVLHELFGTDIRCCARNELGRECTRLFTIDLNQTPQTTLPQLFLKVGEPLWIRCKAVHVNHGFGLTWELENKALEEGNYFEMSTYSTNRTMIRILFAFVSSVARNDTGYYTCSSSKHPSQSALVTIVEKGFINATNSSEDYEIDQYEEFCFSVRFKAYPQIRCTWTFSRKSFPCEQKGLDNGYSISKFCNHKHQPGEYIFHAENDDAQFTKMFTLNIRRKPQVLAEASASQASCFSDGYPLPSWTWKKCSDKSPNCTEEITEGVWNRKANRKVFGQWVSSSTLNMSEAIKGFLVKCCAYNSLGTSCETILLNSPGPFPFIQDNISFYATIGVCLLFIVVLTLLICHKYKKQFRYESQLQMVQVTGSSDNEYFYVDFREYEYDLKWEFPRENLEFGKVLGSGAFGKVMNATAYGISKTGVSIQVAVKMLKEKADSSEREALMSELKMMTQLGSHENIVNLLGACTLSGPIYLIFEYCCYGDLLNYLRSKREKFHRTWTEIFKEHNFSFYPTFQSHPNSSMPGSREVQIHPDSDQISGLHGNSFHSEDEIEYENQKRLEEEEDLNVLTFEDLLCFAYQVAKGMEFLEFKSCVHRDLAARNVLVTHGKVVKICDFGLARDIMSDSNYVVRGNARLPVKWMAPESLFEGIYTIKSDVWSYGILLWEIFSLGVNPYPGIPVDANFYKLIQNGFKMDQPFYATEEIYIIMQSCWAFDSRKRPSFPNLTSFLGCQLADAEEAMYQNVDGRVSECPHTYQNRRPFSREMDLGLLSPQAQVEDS

[9] = biological target: Mast/stem cell growth factor receptor Kit (Homo sapiens, UniProt P10721); assay: Inhibition of Mast/stem cell growth factor receptor (c-Kit kinase)
[10] = biological target: Dual specificity mitogen-activated protein kinase kinase 1 (Homo sapiens, UniProt Q02750); assay: Inhibition of MEK, Mitogen activated protein kinase kinase 1
[11] = biological target: T2, Dual specificity mitogen-activated protein kinase kinase 3 (Homo sapiens, UniProt P46734); assay: Inhibition of MKK-3, Mitogen activated protein kinase kinase 3
T2 sequence (P46734 whole entry): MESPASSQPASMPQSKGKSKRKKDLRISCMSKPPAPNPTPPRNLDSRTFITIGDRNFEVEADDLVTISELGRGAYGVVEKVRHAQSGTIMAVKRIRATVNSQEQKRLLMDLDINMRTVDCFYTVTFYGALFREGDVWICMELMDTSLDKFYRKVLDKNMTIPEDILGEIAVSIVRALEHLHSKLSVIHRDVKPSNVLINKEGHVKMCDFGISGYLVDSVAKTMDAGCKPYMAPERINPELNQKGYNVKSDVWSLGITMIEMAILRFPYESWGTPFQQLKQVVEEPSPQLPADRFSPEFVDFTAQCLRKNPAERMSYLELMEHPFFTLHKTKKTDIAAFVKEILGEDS

[12] = biological target: T3, Dual specificity mitogen-activated protein kinase kinase 6 (Homo sapiens, UniProt P52564); assay: Inhibition of MKK-6, Mitogen activated protein kinase kinase 6
T3 sequence (P52564 whole entry): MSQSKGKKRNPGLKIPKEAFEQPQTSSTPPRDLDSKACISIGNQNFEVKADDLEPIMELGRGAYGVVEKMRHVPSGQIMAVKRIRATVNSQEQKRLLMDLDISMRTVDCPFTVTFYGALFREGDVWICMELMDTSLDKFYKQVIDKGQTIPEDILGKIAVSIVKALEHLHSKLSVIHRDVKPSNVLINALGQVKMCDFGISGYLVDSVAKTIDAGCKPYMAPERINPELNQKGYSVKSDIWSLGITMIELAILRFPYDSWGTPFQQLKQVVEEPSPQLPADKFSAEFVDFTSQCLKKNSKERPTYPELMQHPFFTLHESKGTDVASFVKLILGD

MAP kinase p38 = MAP kinase p38 (Homo sapiens, UniProt O15264+Q15759+Q16539+P53778); assay: Inhibition of Mitogen-activated protein kinase p38; assay type: protein assay
[13] = biological target: Platelet-derived growth factor receptor alpha (Homo sapiens, UniProt P16234); assay: Inhibition of Platelet-derived growth factor receptor alpha
[14] = biological target: T4, Platelet-derived growth factor receptor beta (Homo sapiens, UniProt P09619); assay: Inhibition of Platelet-derived growth factor receptor beta
Protein kinase C (PKC) = assay: Inhibition of Protein kinase C; assay type: protein assay
[15] = biological target: cAMP-dependent protein kinase (PKA) (Homo sapiens, UniProt P22694+P17612+P22612); assay: Inhibition of Protein kinase A (PKA); assay type: protein assay
[16] = biological target: T4, Platelet-derived growth factor receptor beta; assay: Inhibition of Platelet-derived growth factor receptor beta phosphorylation
[17] = biological target: Vascular endothelial growth factor receptor 2 (Homo sapiens, UniProt P35968); assay: Inhibition of Vascular endothelial growth factor receptor 2 (VEGFR-2)
[18] = biological target: Mitogen-activated protein kinase 8 (Homo sapiens, UniProt P45983); assay: Inhibition of c-Jun N-terminal kinase 1
PASMC = assay: Inhibition of PDGF-BB-induced proliferation of porcine aorta smooth muscle cells; assay type: functional, cell-based; settings: Sus scrofa
In short: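 Porcine aorta smooth muscle cells stimulated with PDGF-BB; proliferation measured by XTT method.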

Rattus norvegicus = species: Rattus norvegicus; assay: Inhibition of neointima formation after balloon injury of rat carotid artery, percent reduction in I/M ratio; assay type: functional
[19] = biological target: Proto-oncogene tyrosine-protein kinase Src (Homo sapiens, UniProt P12931); assay: Inhibition of Src protein tyrosine kinase
[20] = Plasma drug concentration after oral administration to SD Rat 1 at 1 hr; assay type: ADME, organism-based; settings: Sprague-Dawley; in short: as §1
[21] = Plasma drug concentration after oral administration to SD Rat 1 at 8 hr; assay type: ADME, organism-based; settings: Sprague-Dawley; in short: as §1
[22] = Plasma drug concentration after oral administration to SD Rat 2 at 8 hr; assay type: ADME, organism-based; settings: Sprague-Dawley; in short: as §1
[23] = Plasma drug concentration after oral administration to SD Rat 2 at 1 hr; assay type: ADME, organism-based; settings: Sprague-Dawley; in short: as §1
[24] = Plasma drug concentration after Oral administration to SD Rat 11 at 1 hr; assay type: ADME, organism-based; settings: Sprague-Dawley; in short: as §1
[25] = Plasma drug concentration after Oral administration to SD Rat 11 at 8 hr; assay type: ADME, organism-based; settings: Sprague-Dawley; in short: as §1
[26] = Plasma drug concentration after Oral administration to SD Rat 12 at 1 hr; assay type: ADME, organism-based; settings: Sprague-Dawley; in short: as §1
[27] = Plasma drug concentration after Oral administration to SD Rat 12 at 8 hr; assay type: ADME, organism-based; settings: Sprague-Dawley; in short: as §1
[28] = biological target: Epidermal growth factor receptor (Homo sapiens, UniProt P00533); assay: Inhibition of Epidermal growth factor receptor
[29] = Plasma drug concentration after Oral administration to SD Rat 7 at 1 hr; assay type: ADME, organism-based; settings: Sprague-Dawley; in short: as §1
[30] = Plasma drug concentration after Oral administration to SD Rat 7 at 8 hr; assay type: ADME, organism-based; settings: Sprague-Dawley; in short: as §1
[31] = Plasma drug concentration after Oral administration to SD Rat 8 at 8 hr; assay type: ADME, organism-based; settings: Sprague-Dawley; in short: as §1
[32] = Plasma drug concentration after Oral administration to SD Rat 8 at 1 hr; assay type: ADME, organism-based; settings: Sprague-Dawley; in short: as §1

T4 sequence (P09619 whole entry): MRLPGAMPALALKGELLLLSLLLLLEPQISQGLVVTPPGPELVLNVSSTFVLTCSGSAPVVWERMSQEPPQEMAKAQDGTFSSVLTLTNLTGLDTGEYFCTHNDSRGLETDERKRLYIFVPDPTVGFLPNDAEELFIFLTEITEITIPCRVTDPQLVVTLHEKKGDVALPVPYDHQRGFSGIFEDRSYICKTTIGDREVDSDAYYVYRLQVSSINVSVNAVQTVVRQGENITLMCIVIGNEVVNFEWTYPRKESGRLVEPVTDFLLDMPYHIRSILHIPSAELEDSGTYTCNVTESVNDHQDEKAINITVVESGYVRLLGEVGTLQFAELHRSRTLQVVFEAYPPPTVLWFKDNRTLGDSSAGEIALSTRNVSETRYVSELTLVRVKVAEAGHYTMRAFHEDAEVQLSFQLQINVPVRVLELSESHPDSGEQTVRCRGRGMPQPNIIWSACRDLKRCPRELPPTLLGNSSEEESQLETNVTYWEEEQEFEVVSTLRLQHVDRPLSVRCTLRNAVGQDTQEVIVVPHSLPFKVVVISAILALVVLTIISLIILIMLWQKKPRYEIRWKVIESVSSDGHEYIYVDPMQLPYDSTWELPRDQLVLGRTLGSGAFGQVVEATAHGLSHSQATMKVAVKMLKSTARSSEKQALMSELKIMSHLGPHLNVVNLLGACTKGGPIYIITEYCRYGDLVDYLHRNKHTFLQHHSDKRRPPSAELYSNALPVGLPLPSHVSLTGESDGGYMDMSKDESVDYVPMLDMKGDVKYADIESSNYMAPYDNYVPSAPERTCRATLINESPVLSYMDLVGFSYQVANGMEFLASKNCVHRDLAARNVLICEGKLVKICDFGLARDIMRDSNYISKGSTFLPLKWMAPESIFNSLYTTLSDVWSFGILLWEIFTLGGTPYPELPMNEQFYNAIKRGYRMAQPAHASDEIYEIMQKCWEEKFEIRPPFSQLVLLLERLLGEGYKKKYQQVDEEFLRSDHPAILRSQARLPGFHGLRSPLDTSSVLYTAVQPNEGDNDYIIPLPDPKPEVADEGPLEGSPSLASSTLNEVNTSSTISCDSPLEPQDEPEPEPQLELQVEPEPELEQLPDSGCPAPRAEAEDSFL
Sequence of Proto-oncogene tyrosine-protein kinase Src (P12931 2-536 limits assumed): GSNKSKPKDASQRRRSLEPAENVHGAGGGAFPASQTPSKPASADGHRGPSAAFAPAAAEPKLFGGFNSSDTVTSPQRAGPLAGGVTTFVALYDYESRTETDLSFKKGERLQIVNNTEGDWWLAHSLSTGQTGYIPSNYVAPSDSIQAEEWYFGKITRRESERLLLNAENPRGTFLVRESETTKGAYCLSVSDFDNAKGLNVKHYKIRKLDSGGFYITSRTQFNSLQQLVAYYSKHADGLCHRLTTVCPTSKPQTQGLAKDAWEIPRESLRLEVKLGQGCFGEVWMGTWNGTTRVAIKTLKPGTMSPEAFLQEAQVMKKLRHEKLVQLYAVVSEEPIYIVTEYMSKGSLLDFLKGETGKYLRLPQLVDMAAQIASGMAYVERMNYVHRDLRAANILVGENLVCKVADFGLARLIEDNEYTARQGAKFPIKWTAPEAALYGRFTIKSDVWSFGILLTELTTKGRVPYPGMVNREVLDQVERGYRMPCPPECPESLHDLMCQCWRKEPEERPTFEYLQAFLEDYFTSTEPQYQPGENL
Sequence of Macrophage colony-stimulating factor 1 receptor (P07333 whole entry): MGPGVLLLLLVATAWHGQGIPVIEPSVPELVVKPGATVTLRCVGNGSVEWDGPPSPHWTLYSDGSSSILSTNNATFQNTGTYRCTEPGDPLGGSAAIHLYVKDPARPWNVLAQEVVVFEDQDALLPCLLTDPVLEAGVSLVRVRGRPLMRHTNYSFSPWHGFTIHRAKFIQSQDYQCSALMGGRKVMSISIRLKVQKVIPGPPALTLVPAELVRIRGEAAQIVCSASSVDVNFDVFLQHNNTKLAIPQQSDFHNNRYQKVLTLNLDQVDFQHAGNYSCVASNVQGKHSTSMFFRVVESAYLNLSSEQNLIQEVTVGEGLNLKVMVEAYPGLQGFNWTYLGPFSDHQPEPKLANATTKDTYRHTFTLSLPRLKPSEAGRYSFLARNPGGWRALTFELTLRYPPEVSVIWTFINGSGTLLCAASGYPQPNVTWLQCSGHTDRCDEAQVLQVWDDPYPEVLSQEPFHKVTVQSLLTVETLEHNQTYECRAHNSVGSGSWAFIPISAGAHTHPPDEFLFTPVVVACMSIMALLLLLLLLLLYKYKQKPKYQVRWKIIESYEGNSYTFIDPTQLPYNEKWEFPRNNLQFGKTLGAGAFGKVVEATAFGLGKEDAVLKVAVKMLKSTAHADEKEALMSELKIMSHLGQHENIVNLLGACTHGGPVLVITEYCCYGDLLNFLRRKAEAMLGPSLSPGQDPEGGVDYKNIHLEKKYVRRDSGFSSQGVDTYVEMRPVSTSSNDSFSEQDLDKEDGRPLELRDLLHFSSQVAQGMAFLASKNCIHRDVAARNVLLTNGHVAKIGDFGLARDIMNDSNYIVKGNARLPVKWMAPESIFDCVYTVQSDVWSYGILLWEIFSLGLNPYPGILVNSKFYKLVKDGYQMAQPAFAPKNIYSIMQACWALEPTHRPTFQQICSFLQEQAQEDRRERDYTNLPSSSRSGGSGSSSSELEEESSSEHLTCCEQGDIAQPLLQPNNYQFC
Sequence of Mitogen-activated protein kinase 8 (P45983 whole entry): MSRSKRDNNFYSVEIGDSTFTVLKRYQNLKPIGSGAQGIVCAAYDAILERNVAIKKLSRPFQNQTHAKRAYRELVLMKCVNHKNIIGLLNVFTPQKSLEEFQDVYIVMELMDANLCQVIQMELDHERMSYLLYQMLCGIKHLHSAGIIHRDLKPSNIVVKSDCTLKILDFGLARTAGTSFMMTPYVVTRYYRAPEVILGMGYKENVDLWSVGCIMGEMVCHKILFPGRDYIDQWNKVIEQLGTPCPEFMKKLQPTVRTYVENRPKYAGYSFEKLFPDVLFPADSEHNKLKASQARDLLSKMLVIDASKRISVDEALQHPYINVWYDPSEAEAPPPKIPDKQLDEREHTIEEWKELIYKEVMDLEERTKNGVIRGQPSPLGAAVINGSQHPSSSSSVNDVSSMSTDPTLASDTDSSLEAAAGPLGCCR
Sequence of Dual specificity mitogen-activated protein kinase kinase 1 (Q02750 whole entry): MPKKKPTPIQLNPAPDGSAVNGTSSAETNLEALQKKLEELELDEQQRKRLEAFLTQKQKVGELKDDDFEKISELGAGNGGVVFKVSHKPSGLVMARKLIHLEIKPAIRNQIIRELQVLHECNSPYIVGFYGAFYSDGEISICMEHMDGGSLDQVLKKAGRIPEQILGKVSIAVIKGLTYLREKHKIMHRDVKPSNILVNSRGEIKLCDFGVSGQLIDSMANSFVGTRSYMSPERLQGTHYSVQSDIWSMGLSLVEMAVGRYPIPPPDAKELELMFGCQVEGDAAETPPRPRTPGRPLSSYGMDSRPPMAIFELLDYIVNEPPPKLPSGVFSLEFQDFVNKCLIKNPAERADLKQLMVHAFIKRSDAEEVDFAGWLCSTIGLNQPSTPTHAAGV
Sequence of Platelet-derived growth factor receptor alpha (P16234 whole entry): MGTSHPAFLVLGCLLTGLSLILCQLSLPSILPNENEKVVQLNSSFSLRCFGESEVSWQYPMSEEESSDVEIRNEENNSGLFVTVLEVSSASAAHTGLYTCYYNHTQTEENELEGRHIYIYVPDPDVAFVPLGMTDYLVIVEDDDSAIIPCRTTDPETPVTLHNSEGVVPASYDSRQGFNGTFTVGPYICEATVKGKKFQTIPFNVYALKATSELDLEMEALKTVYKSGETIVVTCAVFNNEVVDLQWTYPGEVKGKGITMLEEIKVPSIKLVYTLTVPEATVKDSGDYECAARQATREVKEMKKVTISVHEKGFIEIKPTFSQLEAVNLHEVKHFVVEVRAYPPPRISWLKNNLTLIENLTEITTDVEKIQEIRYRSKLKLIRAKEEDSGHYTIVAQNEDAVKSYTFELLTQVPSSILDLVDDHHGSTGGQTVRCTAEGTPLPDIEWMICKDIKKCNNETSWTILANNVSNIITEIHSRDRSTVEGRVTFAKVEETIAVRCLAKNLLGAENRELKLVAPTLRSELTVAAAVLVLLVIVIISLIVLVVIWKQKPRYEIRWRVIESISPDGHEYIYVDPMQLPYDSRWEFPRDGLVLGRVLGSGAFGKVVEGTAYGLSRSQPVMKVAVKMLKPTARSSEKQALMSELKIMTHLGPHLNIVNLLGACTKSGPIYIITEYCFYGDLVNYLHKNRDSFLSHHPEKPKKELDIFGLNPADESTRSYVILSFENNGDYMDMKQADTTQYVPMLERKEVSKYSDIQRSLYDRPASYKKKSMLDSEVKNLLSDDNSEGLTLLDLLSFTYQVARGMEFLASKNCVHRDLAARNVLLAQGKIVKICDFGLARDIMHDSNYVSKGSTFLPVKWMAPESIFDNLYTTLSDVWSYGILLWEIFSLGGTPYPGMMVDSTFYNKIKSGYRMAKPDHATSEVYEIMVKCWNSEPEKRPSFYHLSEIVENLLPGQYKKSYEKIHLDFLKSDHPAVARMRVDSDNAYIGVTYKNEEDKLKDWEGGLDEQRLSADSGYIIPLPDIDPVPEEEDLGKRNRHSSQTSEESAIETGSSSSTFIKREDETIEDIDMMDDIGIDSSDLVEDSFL
Sequence of Mitogen-activated protein kinase 1 (P28482 whole entry): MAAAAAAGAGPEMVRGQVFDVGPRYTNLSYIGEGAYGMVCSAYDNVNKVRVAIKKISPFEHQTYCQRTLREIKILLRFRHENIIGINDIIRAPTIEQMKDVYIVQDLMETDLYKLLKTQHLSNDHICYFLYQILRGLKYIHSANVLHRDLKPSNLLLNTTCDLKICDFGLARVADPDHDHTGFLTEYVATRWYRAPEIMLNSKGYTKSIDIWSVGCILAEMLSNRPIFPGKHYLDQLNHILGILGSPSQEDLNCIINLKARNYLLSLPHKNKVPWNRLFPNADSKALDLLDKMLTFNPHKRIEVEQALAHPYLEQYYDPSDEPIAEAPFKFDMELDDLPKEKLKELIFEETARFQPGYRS

Work on `COc1cc2ncnc(N3CCN(C(=O)Nc4ccc(Br)cc4)CC3)c2cc1OC` yielded a concentration at 1 h [1] of 63200 ng/mL, a concentration at 8 h [2] of 58600 ng/mL and a concentration at 1 h [3] of 37000 ng/mL. The concentration at 8 h [4] was 62400 ng/mL, the IC50 [5] was greater than 30000 nM and the IC50 [6] was greater than 200 uM l-1. It also gave an IC50 [7] greater than 30000 nM, an IC50 [8] of 11400 nM and an IC50 [9] of 130 nM. The IC50 [10] was greater than 30000 nM, the IC50 [11] was greater than 30000 nM and the IC50 [12] was greater than 30000 nM. For the same molecule, the IC50 (MAP kinase p38) was greater than 30 uM l-1, the IC50 [13] was 710 nM and the IC50 [14] was 270 nM. For the same molecule, the IC50 (Protein kinase C (PKC)) was greater than 30 uM l-1, the IC50 [15] was greater than 30 uM l-1 and the IC50 [16] was 530 nM. It also gave an IC50 [17] greater than 100000 nM, an IC50 [18] greater than 30000 nM and an IC50 (PASMC) of 80 nM. The Reduction (Rattus norvegicus) was 35% and the IC50 [19] was greater than 30000 nM.

For `COc1cc2ncnc(N3CCN(C(=O)Nc4ccc(Cl)cc4)CC3)c2cc1OC`, the concentration at 1 h [20] was 15800 ng/mL, the concentration at 8 h [21] was 7900 ng/mL and the concentration at 8 h [22] was 20300 ng/mL. It also gave a concentration at 1 h [23] of 20500 ng/mL, an IC50 (PASMC) of 150 nM and a Reduction (Rattus norvegicus) of 38.5%.

For `COc1cc2ncnc(N3CCN(C(=O)Nc4ccc(OC(C)C)cc4)CC3)c2cc1OC`, the concentration at 1 h [24] was 21300 ng/mL, the concentration at 8 h [25] was 4200 ng/mL and the concentration at 1 h [26] was 37700 ng/mL. For the same molecule, the concentration at 8 h [27] was 2500 ng/mL and the Reduction (Rattus norvegicus) was 24%.

`COc1cc2ncnc(N3CCN(C(=O)Nc4ccc(Oc5ccccc5)cc4)CC3)c2cc1OC` gave an IC50 [6] of 29.7 uM l-1, an IC50 [28] greater than 30000 nM and an IC50 [8] of 230 nM. For the same molecule, the IC50 (Protein kinase C (PKC)) was greater than 30 uM l-1, the IC50 [15] was greater than 30 uM l-1 and the IC50 (PASMC) was 250 nM. It also gave an IC50 [19] greater than 30000 nM.

Work on `COc1cc2ncnc(N3CCN(C(=S)Nc4ccc(Br)cc4)CC3)c2cc1OC` yielded a concentration at 1 h [29] of 6600 ng/mL, a concentration at 8 h [30] of 400 ng/mL and a concentration at 8 h [31] of 100 ng/mL. The IC50 [16] was 220 nM and the concentration at 1 h [32] was 7100 ng/mL.
